The record followed here is ChEMBL document CHEMBL4613214, “In Vitro Activation of Cytochrome P450 46A1 (CYP46A1) by Efavirenz-Related Compounds” (J Med Chem, 2020).

Calls of active or inactive are those of the source. The rule behind the calls is not given here.

Data set [1] is filed under the species Homo sapiens. Nature of the data set: Activation of recombinant human C-terminal 4His-tagged CYP46A1 delta(2 to 50) Y427F mutant expressed in Escherichia coli at 20 uM using cholesterol as substrate measured after 30 mins in presence of cytochrome P450 oxidoreductase by gas chromatography-mass spectrometry. In a few lines:
(§1)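 Fixed 20 μM test compound (final, 2% methanol) with 0.5 μM purified Δ(2-50)CYP46A1 (wild type or mutant) and 1.0 μM rat P450 oxidoreductase. Buffer: 50 mM KPi pH 7.2, 100 mM NaCl, 40 μg/mL dilauroylphosphatidylcholine, 40 μM cholesterol, catalase, NADPH-regenerating system. Run 30 min at 37 °C. 24-Hydroxycholesterol measured by GC-MS against a deuterated internal standard. Fold activation over no-activator control; mean ± SD, three independent experiments.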

In data set [2] the test system is Cholesterol 24-hydroxylase (Homo sapiens), Q9Y6A2 [UNDEFINED MUTATION]. The data set is described as follows: Activation of recombinant human C-terminal 4His-tagged CYP46A1 delta(2 to 50) mutant expressed in Escherichia coli using cholesterol as substrate measured after 30 mins in presence of cytochrome P450 oxidoreductase by gas chromatography-mass spectrometry. The essentials:
(§2)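 Concentration-dependence curves with test compound at 0–100 μM (2% final methanol). Enzyme: 0.5 μM Δ(2-50)CYP46A1 plus 1.0 μM P450 oxidoreductase. Buffer: KPi pH 7.2, 100 mM NaCl, dilauroylphosphatidylcholine, 40 μM cholesterol, catalase, NADPH-regenerating system. Run 30 min at 37 °C. 24-Hydroxycholesterol quantified by GC-MS with a deuterated internal standard, expressed as nmol/nmol P450/min; mean ± SD, three experiments.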

Data set [3] is filed under the species Homo sapiens. The data set is described as follows: Activation of recombinant human C-terminal 4His-tagged CYP46A1 delta(2 to 50) R415A mutant expressed in Escherichia coli at 20 uM using cholesterol as substrate measured after 30 mins in presence of cytochrome P450 oxidoreductase by gas chromatography-mass spectrometry. The essentials: as §1
In data set [4] the target is T1, Cholesterol 24-hydroxylase (Homo sapiens, UniProt Q9Y6A2). Nature of the data set: Inhibition of recombinant human C-terminal 4His-tagged CYP46A1 delta(2 to 50) mutant expressed in Escherichia coli at 60 to 100 uM using cholesterol as substrate measured after 30 mins in presence of cytochrome P450 oxidoreductase by gas chromatography-mass spectrometry. In kind it is ADME. As to conditions: 0.5 h. The essentials: as §2
T1 sequence (Q9Y6A2 whole entry, looked up, stated change not applied): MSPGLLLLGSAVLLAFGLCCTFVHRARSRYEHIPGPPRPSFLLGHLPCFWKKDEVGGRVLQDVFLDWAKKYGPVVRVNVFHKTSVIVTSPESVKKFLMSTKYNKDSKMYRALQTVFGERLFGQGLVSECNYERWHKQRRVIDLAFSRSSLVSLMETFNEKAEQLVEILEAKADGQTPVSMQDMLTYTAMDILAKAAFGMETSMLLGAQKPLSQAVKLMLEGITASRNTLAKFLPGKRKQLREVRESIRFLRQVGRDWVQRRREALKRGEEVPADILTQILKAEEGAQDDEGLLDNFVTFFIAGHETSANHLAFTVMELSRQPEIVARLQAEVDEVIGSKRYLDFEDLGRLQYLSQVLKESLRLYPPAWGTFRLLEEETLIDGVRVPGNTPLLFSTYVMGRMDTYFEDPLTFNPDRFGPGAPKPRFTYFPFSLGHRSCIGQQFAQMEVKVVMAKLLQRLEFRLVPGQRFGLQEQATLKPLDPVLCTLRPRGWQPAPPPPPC

The species named for data set [5] is Homo sapiens. Nature of the data set: Activation of recombinant human C-terminal 4His-tagged CYP46A1 delta(2 to 50) K358R mutant expressed in Escherichia coli at 20 uM using cholesterol as substrate measured after 30 mins in presence of cytochrome P450 oxidoreductase by gas chromatography-mass spectrometry. The essentials:
as §1

For data set [6], the species on record is Homo sapiens. The data set is described as follows: Activation of recombinant human C-terminal 4His-tagged CYP46A1 delta(2 to 50) K358L mutant expressed in Escherichia coli at 20 uM using cholesterol as substrate measured after 30 mins in presence of cytochrome P450 oxidoreductase by gas chromatography-mass spectrometry. The essentials:
as §1

Data set [7] deals with Cholesterol 24-hydroxylase (Homo sapiens), Q9Y6A2 [UNDEFINED MUTATION]. Nature of the data set: Activation of recombinant human C-terminal 4His-tagged CYP46A1 delta(2 to 50) mutant expressed in Escherichia coli at 20 uM using cholesterol as substrate measured after 30 mins in presence of cytochrome P450 oxidoreductase and L-Glu by gas chromatography-mass spectrometry relative to control. In a few lines: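 Co-incubation of 100 μM L-Glu with 20 μM test compound, 0.5 μM Δ(2-50)CYP46A1 and 1.0 μM P450 oxidoreductase. Buffer: 50 mM KPi pH 7.2, 100 mM NaCl, phospholipid, 40 μM cholesterol, NADPH-regenerating system. Run 30 min at 37 °C. 24-Hydroxycholesterol measured by GC-MS with a deuterated internal standard. Fold activation relative to control; mean ± SD of three experiments.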
Chain of Cholesterol 24-hydroxylase (Homo sapiens), Q9Y6A2 [UNDEFINED MUTATION] (Q9Y6A2 whole entry, looked up, stated change not applied): as above

The test system is the same in data set [8]. Nature of the data set: Activation of recombinant human C-terminal 4His-tagged CYP46A1 delta(2 to 50) mutant expressed in Escherichia coli at 20 uM using cholesterol as substrate measured after 30 mins in presence of cytochrome P450 oxidoreductase by gas chromatography-mass spectrometry relative to control. In a few lines:
as §1

Data set [9] is filed under the species Homo sapiens. The data set is described as follows: Activation of recombinant human C-terminal 4His-tagged CYP46A1 delta(2 to 50) F416A mutant expressed in Escherichia coli at 20 uM using cholesterol as substrate measured after 30 mins in presence of cytochrome P450 oxidoreductase by gas chromatography-mass spectrometry. The essentials: as §1
The species entered for data set [10] is Homo sapiens. Nature of the data set: Activation of recombinant human C-terminal 4His-tagged CYP46A1 delta(2 to 50) F405A mutant expressed in Escherichia coli at 20 uM using cholesterol as substrate measured after 30 mins in presence of cytochrome P450 oxidoreductase by gas chromatography-mass spectrometry. The essentials: as §1
The species entered for data set [11] is Homo sapiens. Nature of the data set: Activation of recombinant human C-terminal 4His-tagged CYP46A1 delta(2 to 50) Y427A mutant expressed in Escherichia coli at 20 uM using cholesterol as substrate measured after 30 mins in presence of cytochrome P450 oxidoreductase by gas chromatography-mass spectrometry. In a few lines: as §1
The species named for data set [12] is Homo sapiens. Nature of the data set: Activation of recombinant human C-terminal 4His-tagged CYP46A1 delta(2 to 50) K358A mutant expressed in Escherichia coli at 20 uM using cholesterol as substrate measured after 30 mins in presence of cytochrome P450 oxidoreductase by gas chromatography-mass spectrometry. The essentials: as §1
The target of data set [13] is T1, Cholesterol 24-hydroxylase. The data set is described as follows: Inhibition of recombinant human C-terminal 4His-tagged CYP46A1 delta(2 to 50) mutant expressed in Escherichia coli at up to 100 uM using cholesterol as substrate measured after 30 mins in presence of cytochrome P450 oxidoreductase by gas chromatography-mass spectrometry. In kind it is ADME. The conditions noted are these: 0.5 h. In a few lines: as §2

As for `O=C1Nc2c(O)cc(Cl)cc2[C@@](C#CC2CC2)(C(F)(F)F)O1`, the outcome in [1], in [3], in data set [5], in [6], in data set [9] and in data set [10] was Active. Also, the outcome in data set [11] and in data set [12] was Active. For the same molecule, in data set [2], the Activity entry was “Dose-dependent effect”. The “inhibition (INH)” value in data set [4] is reported as “Not Active”. The fold change (FC) in [7] came out at 7.4; in data set [8], 6.2.

Take `FC(F)(F)[C@@]1(C#CC2CC2)OCNc2ccc(Cl)cc21`: the result in data set [1], in data set [5], in [6], in [9], in data set [11] and in data set [12] was Active. Further, the Activity entry in data set [2] was “Dose-dependent effect”. The outcome in data set [3], in data set [7] and in data set [10] was inactive. Moreover, the fold change (FC) in data set [8] turned out to be 2.5. For the same molecule, in [13], the “inhibition (INH)” value is on record as “Not Active”.

For `CCCC#CC1(C(F)(F)F)OC(=O)Nc2ccc(Cl)cc21` (racemic), the outcome in data set [1], in data set [5], in data set [6], in [9], in data set [11] and in [12] was inactive. For the same molecule, the Activity result in [2] is “Dose-dependent effect”. Further, the result in data set [3] and in data set [10] was Active. In addition, the “inhibition (INH)” value in data set [4] is recorded as “Not Active”. In addition, the fold change (FC) was 3.7 in [7] and 3.1 in [8].

For the molecule `O=C1Nc2cc(O)c(Cl)cc2C(C#CC2CC2)(C(F)(F)F)O1` (racemic), the outcome in data set [1], in data set [3], in data set [5], in data set [6], in [9] and in data set [10] was Active. Moreover, the result in [11] and in data set [12] was Active. Also, the Activity entry in data set [2] was “Dose-dependent effect”. Also, in [4], the “inhibition (INH)” value is “Not Active”. Moreover, the fold change (FC) in data set [7] was found to be 6.8; in data set [8] it was 5.8.

Turning to `O=C1CC(C#CC2CC2)(C(F)(F)F)c2cc(Cl)ccc2N1` (racemic), the result in data set [1], in data set [5], in data set [6], in [9], in [11] and in data set [12] was inactive. The Activity result in data set [2] was “Dose-dependent effect”. Further, the result in data set [3] and in data set [10] was Active. The “inhibition (INH)” value in [4] is on record as “Not Active”. In addition, the fold change (FC) in [7] came to 4.6; in data set [8], 3.9.

Turning to `O=C1Cc2ccc(Cl)cc2C(C#CC2CC2)(C(F)(F)F)O1` (racemic), the outcome in data set [1], in data set [3], in data set [5], in [6], in [9] and in data set [10] was Active. In addition, the outcome in data set [11] and in data set [12] was Active. The figures for the fold change (FC) in data set [7] and in data set [8] were 2.8 and 1.9, respectively. Also, the “inhibition (INH)” value in data set [13] is reported as “Not Active”.

As to `CC1Nc2ccc(Cl)cc2C(C#CC2CC2)(C(F)(F)F)O1` (racemic), the result in [1], in data set [5], in data set [6], in data set [9], in data set [11] and in [12] was Active. For the same molecule, the Activity result in data set [2] was “Dose-dependent effect”. In addition, the outcome in data set [3], in data set [7] and in data set [10] was inactive. The “inhibition (INH)” value in data set [4] was “Not Active”. In addition, the fold change (FC) in data set [8] is 2.6.

Consider `O=C1Nc2c(O)cc(Cl)cc2C(C#CC2CC2)(C(F)(F)F)O1` (racemic), for which, in data set [2], the Activity result was “Dose-dependent effect”. Further, in data set [4], the “inhibition (INH)” value is listed as “Not Active”.

For `O=C1Nc2ccc(Cl)cc2[C@@](C#CC2CC2)(C(F)(F)F)O1` [EFAVIRENZ], the result in data set [3] and in [10] was Active. Further, in data set [4], the “inhibition (INH)” value is “Active”. In addition, the result in data set [5], in data set [6], in data set [9], in data set [11] and in data set [12] was inactive.
